Data on four compounds can be found in ChEMBL document CHEMBL4334454, “Alkaloids Purified from Aristotelia chilensis Inhibit the Human α3β4 Nicotinic Acetylcholine Receptor with Higher Potencies Compared with the Human α4β2 and α7 Subtypes” (J Nat Prod, 2019).

Common to all, as to type: cell-based
Test [1] concerns the target T1, Neuronal acetylcholine receptor; alpha4/beta2 (Homo sapiens, UniProt P17787+P43681). Kind of test: Agonist activity at human AChR alpha4beta2 transfected in human HEK293 cells assessed as increase in calcium influx incubated for 1 hr by fluo-4 dye based assay.
Test [2] deals with T2, Neuronal acetylcholine receptor subunit alpha-7 (Homo sapiens, UniProt P36544). In words: Agonist activity at human AChR alpha7 transfected in rat GH3 cells assessed as increase in calcium influx incubated for 1 hr by fluo-4 dye based assay.
T2 sequence (P36544 whole entry): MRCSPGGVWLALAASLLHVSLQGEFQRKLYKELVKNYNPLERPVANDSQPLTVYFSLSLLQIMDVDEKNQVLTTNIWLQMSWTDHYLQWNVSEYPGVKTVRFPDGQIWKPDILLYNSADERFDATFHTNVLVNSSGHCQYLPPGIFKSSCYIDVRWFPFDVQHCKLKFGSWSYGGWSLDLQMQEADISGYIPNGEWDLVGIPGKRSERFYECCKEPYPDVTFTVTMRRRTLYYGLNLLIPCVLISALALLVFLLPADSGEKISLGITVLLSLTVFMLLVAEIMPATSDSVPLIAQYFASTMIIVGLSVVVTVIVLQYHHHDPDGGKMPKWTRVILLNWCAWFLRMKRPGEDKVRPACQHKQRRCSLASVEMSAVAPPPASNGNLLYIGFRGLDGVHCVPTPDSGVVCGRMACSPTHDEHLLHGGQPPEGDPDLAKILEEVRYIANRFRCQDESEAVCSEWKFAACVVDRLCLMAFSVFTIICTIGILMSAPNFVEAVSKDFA
For test [3], the target named is T1, Neuronal acetylcholine receptor; alpha4/beta2. In words: Antagonist activity at human AChR alpha4beta2 transfected in human HEK293 cells assessed as decrease in epibatidine-induced calcium influx incubated for 1 hr by fluo-4 dye based assay. In a few lines: (§1)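 HEK293-hα3β4 or HEK293-hα4β2 cells were seeded 72 h ahead, kept in HBSS/1% FBS (pH 7.4) 16–24 h, and loaded with Fluo-4 plus 2.5 mM probenecid for 1 h at 37 °C. After washing, cells were pretreated 5 min with alkaloid at varied concentrations. 0.1 μM (±)-epibatidine was then added while fluorescence (488/510 nm) was recorded for 78 s. Responses were normalized to the maximal epibatidine response, mean ± SD (n = 3). IC50 and nH came from concentration–response curves.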

In test [4] the target is T2, Neuronal acetylcholine receptor subunit alpha-7. In words: Antagonist activity at human AChR alpha7 transfected in rat GH3 cells assessed as decrease in epibatidine-induced calcium influx incubated for 1 hr by fluo-4 dye based assay. The essentials:
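GH3-hα7 cells were seeded 72 h ahead, kept in HBSS/1% FBS (pH 7.4) 16–24 h, and loaded with Fluo-4 plus 2.5 mM probenecid for 1 h at 37 °C. After washing, cells were pretreated 5 min with varied alkaloid concentrations. 1.0 μM (±)-epibatidine was then added while fluorescence (488/510 nm) was recorded for 78 s. Data were normalized to the maximal epibatidine response, mean ± SD (n = 3). IC50 and nH were fitted.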

The target of test [5] is T3, Neuronal acetylcholine receptor; alpha3/beta4 (Homo sapiens, UniProt P30926+P32297). Kind of test: Antagonist activity at human AChR alpha3beta4 transfected in human HEK293 cells assessed as decrease in epibatidine-induced calcium influx incubated for 1 hr by fluo-4 dye based assay.
T3 sequence (P30926 whole entry): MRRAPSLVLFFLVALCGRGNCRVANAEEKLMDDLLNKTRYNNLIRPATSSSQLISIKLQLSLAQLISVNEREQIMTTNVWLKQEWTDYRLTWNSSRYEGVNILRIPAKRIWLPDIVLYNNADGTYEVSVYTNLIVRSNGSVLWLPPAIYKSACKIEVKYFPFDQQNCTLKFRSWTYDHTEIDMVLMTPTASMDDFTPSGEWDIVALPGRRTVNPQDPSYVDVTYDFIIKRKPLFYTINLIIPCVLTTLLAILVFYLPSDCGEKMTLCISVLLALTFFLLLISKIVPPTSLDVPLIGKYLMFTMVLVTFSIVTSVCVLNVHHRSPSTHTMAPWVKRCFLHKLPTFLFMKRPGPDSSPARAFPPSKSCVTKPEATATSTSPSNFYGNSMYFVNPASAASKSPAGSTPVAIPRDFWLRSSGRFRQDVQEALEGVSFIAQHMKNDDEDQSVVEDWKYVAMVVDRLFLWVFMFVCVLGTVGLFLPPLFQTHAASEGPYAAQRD
T3 sequence (P32297 whole entry): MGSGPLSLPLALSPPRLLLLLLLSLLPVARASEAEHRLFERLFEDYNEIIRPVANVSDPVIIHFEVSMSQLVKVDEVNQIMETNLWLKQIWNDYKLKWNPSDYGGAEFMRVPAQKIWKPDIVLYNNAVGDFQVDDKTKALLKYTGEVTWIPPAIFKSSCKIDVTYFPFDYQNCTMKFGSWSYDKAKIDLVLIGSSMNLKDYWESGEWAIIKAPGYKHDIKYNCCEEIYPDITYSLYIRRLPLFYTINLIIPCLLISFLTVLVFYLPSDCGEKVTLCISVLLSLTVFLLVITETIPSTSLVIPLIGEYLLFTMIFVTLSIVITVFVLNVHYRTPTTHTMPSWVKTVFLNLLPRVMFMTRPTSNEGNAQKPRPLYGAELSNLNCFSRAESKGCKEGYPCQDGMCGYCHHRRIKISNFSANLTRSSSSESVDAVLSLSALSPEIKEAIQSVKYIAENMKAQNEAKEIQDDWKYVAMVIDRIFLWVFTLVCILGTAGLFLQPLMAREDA
Test [6] has as its target T3, Neuronal acetylcholine receptor; alpha3/beta4. Kind of test: Antagonist activity at human AChR alpha3beta4 transfected in human HEK293 cells assessed as decrease in epibatidine-induced calcium influx at 100 uM incubated for 1 hr by fluo-4 dye based assay relative to control. The essentials: as §1
Test [7] has as its target T1, Neuronal acetylcholine receptor; alpha4/beta2. In words: Antagonist activity at human AChR alpha4beta2 transfected in human HEK293 cells assessed as decrease in epibatidine-induced calcium influx at 10 to 100 uM incubated for 1 hr by fluo-4 dye based assay relative to control. The essentials: as §1
The target in test [8] is T2, Neuronal acetylcholine receptor subunit alpha-7. In words: Antagonist activity at human AChR alpha7 transfected in […] cells assessed as decrease in epibatidine-induced calcium influx at 10 to 100 uM incubated for 1 hr by fluo-4 dye based assay relative to control.
Test [9] is filed under the species Homo sapiens. Kind of test: Selectivity index, ratio of IC50 for human AChR alpha4beta2 transfected in human HEK293 cells to IC50 for human AChR alpha3beta4 transfected in human HEK293 cells.
The species entered for test [10] is Homo sapiens. Kind of test: Selectivity index, ratio of IC50 for human AChR alpha7 transfected in rat GH3 cells to IC50 for human AChR alpha3beta4 transfected in human HEK293 cells.

Active and inactive are the calls of the source. No cut-off for these calls is given here.

T1 sequence (P17787 whole entry): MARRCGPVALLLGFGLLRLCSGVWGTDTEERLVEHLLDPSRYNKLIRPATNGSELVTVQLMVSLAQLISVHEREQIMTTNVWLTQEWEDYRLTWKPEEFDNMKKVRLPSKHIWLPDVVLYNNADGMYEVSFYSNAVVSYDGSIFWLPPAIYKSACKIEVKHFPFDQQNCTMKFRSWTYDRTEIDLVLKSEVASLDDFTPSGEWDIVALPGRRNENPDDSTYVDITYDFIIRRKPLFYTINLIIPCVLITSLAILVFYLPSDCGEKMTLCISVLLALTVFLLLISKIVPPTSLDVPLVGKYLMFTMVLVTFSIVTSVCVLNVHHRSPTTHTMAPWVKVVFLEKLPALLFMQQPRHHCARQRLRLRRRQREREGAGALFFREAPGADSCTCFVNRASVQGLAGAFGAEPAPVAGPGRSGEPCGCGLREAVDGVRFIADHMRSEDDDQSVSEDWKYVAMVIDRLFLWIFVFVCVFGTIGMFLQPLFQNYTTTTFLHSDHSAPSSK
T1 sequence (P43681 whole entry): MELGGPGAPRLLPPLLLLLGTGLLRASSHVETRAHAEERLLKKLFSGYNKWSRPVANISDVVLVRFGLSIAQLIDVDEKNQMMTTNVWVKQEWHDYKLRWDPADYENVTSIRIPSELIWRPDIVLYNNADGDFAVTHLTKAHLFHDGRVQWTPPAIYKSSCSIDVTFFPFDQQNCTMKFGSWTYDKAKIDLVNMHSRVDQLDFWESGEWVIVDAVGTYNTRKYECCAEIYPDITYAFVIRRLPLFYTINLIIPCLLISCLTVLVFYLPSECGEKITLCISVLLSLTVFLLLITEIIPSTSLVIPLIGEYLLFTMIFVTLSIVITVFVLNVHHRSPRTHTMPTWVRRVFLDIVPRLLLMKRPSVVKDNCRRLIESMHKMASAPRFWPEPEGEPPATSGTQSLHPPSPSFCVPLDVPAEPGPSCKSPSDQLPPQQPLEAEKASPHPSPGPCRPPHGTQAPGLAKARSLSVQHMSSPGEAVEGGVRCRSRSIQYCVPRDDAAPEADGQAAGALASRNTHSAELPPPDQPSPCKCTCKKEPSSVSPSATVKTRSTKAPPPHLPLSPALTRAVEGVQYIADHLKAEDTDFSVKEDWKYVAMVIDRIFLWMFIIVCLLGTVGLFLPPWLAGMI

What is called IC50 is the midpoint of a concentration-inhibition curve. For `CC1=CC[C@@H]2C[C@H]1[C@@H](c1ccnc3ccccc13)NC2(C)C`, the outcome in [1] and in [2] was inactive. The IC50 in test [3] is 6.7 µM; in [4] (read-out: IC50) it was 45.3 µM.

Broadly, the inhibition is the percentage by which the read-out fell short of the control. Turning to `CC1(C)[C@@H]2C[C@@H]3[C@H]4C[C@@]5(Nc6ccccc6[C@@H]5N41)[C@]3(C)CC2=O`, the result in test [1] and in test [2] was inactive. Further, the half-maximal inhibitory concentration (IC50) was 167 µM in test [5], 145 µM in test [3] and “Not Active” in test [4] (gh3). Further, in [6], the inhibition stood at 40%. Also, the inhibition result in test [7] and in test [8] was “inactive” each time.

Consider `Clc1ccc(C2C[C@@H]3CC[C@H]2N3)cn1` (mixture of isomers), for which the outcome in [1] and in test [2] was Active.

As for `CC1(C)N[C@@H]2Cc3c([nH]c4ccccc34)[C@]3(C)CC[C@H]1C[C@H]23`, the result in test [1] and in test [2] was inactive. Moreover, the IC50 stood at 0.4 µM in [5], 3.4 µM in [3] and 27 µM in [4] (read-out: IC50). Also, the figures for the Ratio IC50 in the test filed under Homo sapiens [9] and in the test filed under Homo sapiens [10] were 8.4 and 67.5, respectively. The inhibition in [7] and in [8] was 100% in each case.
